Assays:
[1] = system: Bacillus subtilis; experiment: Inhibition of Bacillus subtilis full length NusB/GST-tagged NusE interaction at 25 uM preincubated with NusE for 15 mins followed by incubation with NusB for 1 hr by ELISA
Summary of the method: (§1)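 Wells coated overnight at 4 °C with purified full-length B. subtilis NusB (250 nM in PBS), then blocked with 1% BSA/PBS for 2 h at RT. Inhibitor preincubated with GST-NusE (200 nM) for 15 min at 37 °C, then added to wells for 1 h at RT. Bound NusE detected with rabbit anti-GST (1:2000), goat anti-rabbit HRP (1:2000) and TMB (6 min, 37 °C), read at OD 600 nm.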

[2] = Inhibition of Bacillus subtilis full length NusB/GST-tagged NusE preincubated with NusE for 15 mins followed by incubation with NusB for 1 hr by ELISA; summary of the method: as §1
[3] = system: Escherichia coli; experiment: Growth inhibition of Escherichia coli DH5alpha at 200 uM measured every 10 mins for 16 hrs; assay type: functional; settings: DH5[alpha], read-out: GI
Summary of the method: (§2)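 Cells grown at 37 °C in LB with shaking to OD 0.6–0.7 AU, then added to LB containing compound (50 mM DMSO stocks, serially diluted to 200 μM). Plates incubated at 37 °C, 200 rpm. OD600 was read every 10 min for 16 h with LB as blank. Triplicates, with growth compared to cells given equal DMSO.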

[4] = system: Bacillus subtilis; experiment: Growth inhibition of Bacillus subtilis at 200 uM measured every 10 mins for 16 hrs; assay type: functional; settings: read-out: GI; summary of the method: as §2

| Compound | inhibition [1] [%] | IC50 [2] [µM] | inhibition of growth at 200 µM [3] [%] | inhibition of growth at 200 µM [4] [%] |
| --- | --- | --- | --- | --- |
| COc1ccc(/C=C/C(=O)c2ccc(OC)c(OC)c2)c(OC)c1 | 48 | – | – | – |
| Oc1ccccc1CNc1ccc(OCCCCOc2ccc(NCc3ccccc3O)cc2)cc1 | 45 | 210 | – | – |
| H-YDHRLLDQS-NH2 | – | 71 | – | – |
| O=[N+]([O-])c1ccc(OCC(O)CNCCNc2nccc(C(F)(F)F)n2)cc1 (racemic) | – | – | 11 | 19 |

Continued, in another order:

| inhibition [1] [%] | IC50 [2] [µM] | Compound | inhibition of growth at 200 µM [3] [%] | inhibition of growth at 200 µM [4] [%] |
| --- | --- | --- | --- | --- |
| 3 | – | COc1ccc(-c2cc(-c3ccc(OC)c(OC)c3)nc(NS(=O)(=O)c3ccc(N)cc3)n2)c(OC)c1 | – | – |
| 5 | – | COc1cc(/C=N/NC(=O)CCc2ccc(O)cc2)cc(OC)c1OC | 10 | 44 |
| 88 | 6.1 | COc1ccc(-c2cc(-c3ccc(OC)c(OC)c3)nc(NS(=O)(=O)c3ccc(NC(C)=O)cc3)n2)c(OC)c1 | 21 | 9 |
| 52 | 19.8 | CCNC(=O)Nc1ccc(OCCCCOc2ccc(NC(=O)NCC)cc2)cc1 | 17 | – |

Reference: ChEMBL document CHEMBL3872271, “Identification and validation of small molecule modulators of the NusB-NusE interaction” (Bioorg Med Chem Lett, 2017)
